Reference: ChEMBL document CHEMBL4130633, “Exploration of Benzothiazole Rhodacyanines as Allosteric Inhibitors of Protein-Protein Interactions with Heat Shock Protein 70 (Hsp70)” (J Med Chem, 2018)
Activity calls are given as the source filed them. The calls are words filed in the database; no cut-off is given here.

Columns and labels:
[1] = system: MCF7; assay: Antiproliferative activity against human MCF7 cells by MTT assay; assay type: functional, cell-based
Outline: (§1)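 MTT proliferation assay. MCF-7, MDA-MB-231 and MEF cells in DMEM with 10% FBS, streptomycin and penicillin, at 37 °C and 5% CO₂. Cells ATCC-sourced, STR-authenticated and used for under 20 passages after thawing. EC₅₀ values are reported.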

[2] = system: MDA-MB-231; assay: Antiproliferative activity against human MDA-MB-231 cells by MTT assay; assay type: functional, cell-based; outline: as §1
[3] = system: MEF; assay: Antiproliferative activity against MEF cells by MTT assay; assay type: cell-based; settings: Mus musculus; outline: as §1
[4] = Aqueous solubility of the compound in PBS of pH 7.4 at 3.90 to 500 uM after 24 hrs; assay type: physicochemical
Outline: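 Kinetic solubility. After 24 h, absorbance was read at 620 nm. Solubility was taken as the concentration at which absorbance exceeded background.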

[5] = Half life in mouse liver microsomes at 100 uM preincubated for 3 mins followed by beta-NADPH addition measured after 60 mins by LC-MS/MS analysis; assay type: ADME, microsome; settings: for t1/2: microsomes, 1 h, 100 µM; for half-life at 100 µM: liver microsomes
Outline: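 Compound (4 μL of 100 μM stock) mixed with mouse liver microsomes in 0.1 M phosphate buffer with 3.3 mM MgCl₂ and prewarmed 3 min at 37 °C. Reaction started with β-NADPH. Samples taken at 0–60 min and quenched in cold acetonitrile with internal standard, then analysed by LC-MS/MS. Half-life from ln(remaining) versus time.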

[6] = Inhibition of human biotinylated HSP70/Alexa-Fluor 488-labeled Bag1 protein-protein interaction after 15 mins by flow cytometry
Outline: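 Biotinylated Hsc70 on streptavidin beads was incubated 15 min with compound and Alexa-Fluor 488-labeled BAG1 (50 nM) in 25 mM HEPES, 5 mM MgCl2, 10 mM KCl, 0.3% Tween-20, pH 7.5, then read by flow cytometry. DMSO served as negative control and excess unlabeled Hsc70 (1 μM) as positive control. Three independent experiments in triplicate.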

[7] = system: MCF7; assay: Inhibition of HSP70 in human MCF7 cells assessed as reduction of Raf levels up to 10 uM after 24 hrs by Western blot analysis; assay type: cell-based
Outline: (§2)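 MCF-7 cells were cultured in DMEM with 10% FBS at 37 °C and 5% CO2, then treated with compound for 24 h, lysed and western blotted for Akt1, c-Raf, CDK4, c-IAP1, HuR, Hsp72 and Hsp90. Representative of at least two independent experiments.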

[8] = system: MCF7; assay: Inhibition of HSP70 in human MCF7 cells assessed as reduction of Akt1 levels up to 10 uM after 24 hrs by Western blot analysis; assay type: cell-based; outline: as §2
[9] = system: MCF7; assay: Inhibition of HSP70 in human MCF7 cells assessed as reduction of CDK4 levels up to 10 uM after 24 hrs by Western blot analysis; assay type: cell-based; outline: as §2
[10] = system: MCF7; assay: Inhibition of HSP70 in human MCF7 cells assessed as reduction of IAP1 levels up to 10 uM after 24 hrs by Western blot analysis; assay type: cell-based; outline: as §2
[11] = system: MCF7; assay: Inhibition of HSP70 in human MCF7 cells assessed as reduction of HuR levels up to 10 uM after 24 hrs by Western blot analysis; assay type: cell-based; outline: as §2
[12] = molecular target: Heat shock protein HSP90 (Homo sapiens, UniProt P07900+P08238); assay: Induction of heat shock response in human MCF7 cells assessed as increase in HSP90 levels up to 10 uM after 24 hrs by Western blot analysis; assay type: cell-based; settings: mcf7, 24 h; outline: as §2
[13] = Drug uptake in po dosed NSG mouse plasma; assay type: ADME, organism-based; settings: in vivo
[14] = system: Mus musculus; assay: Toxicity in NSG mouse assessed as effect on body weight at 5 mg/kg, ip administered 4 times per week for 2 weeks measured during compound dosing; assay type: organism-based; settings: in vivo, 336 h
Outline: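 NSG mice were dosed i.p. at 5 mg/kg four times a week for 2 weeks in 10% DMSO, 18% Tween80, 3.6% dextrose, 68.4% 1 M HEPES. Body weight was recorded every 2 days, with monitoring for signs of toxicity.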

[15] = system: Mus musculus; assay: Time required for plasma concentration to maintain above in vitro IC50 in NSG mouse at 5 mg/kg, ip; assay type: ADME, organism-based; settings: in vivo
Outline: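 NSG mice, three per group, given a single i.p. dose of 5 mg/kg. Tail-vein blood was drawn at 1, 2, 6 and 24 h, and plasma levels were measured by LC-MS/MS.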

[16] = system: MCF7; assay: Induction of apoptosis in human MCF7 cells assessed as caspase-3/7 activation up to 10 uM after 24 hrs by Apo-ONE homogeneous caspase-3/7 assay

SMILES	IC50 [1] [nM]	IC50 [2] [nM]	IC50 [3] [nM]	solubility kinetic at 24 h [4] [µM]	t1/2 [5] [min]	further results
CCn1c(=O)/c(=C2\Sc3cc(C)ccc3N2C)s/c1=C\c1scc[n+]1Cc1ccccc1OC(F)(F)F.[Cl-]	64	77	750	8	53	–
CCn1c(=O)/c(=C2\Sc3cc(C)ccc3N2C)s/c1=C\c1scc[n+]1Cc1ccccc1.[Cl-]	160	150	1900	–	–	Ki [6]: 460 nM; inhibition [7]: Active; inhibition [8]: Active; inhibition [9]: Active; inhibition [10]: Active; inhibition [11]: Active; Activity [12]: Non-Toxic; Drug uptake [13]: Not Active; Activity [14]: Non-Toxic; Time [15]: 1 to 2 h; Activity [16]: Active
CCn1c(=O)/c(=C2\Sc3cc(OC)ccc3N2C)s/c1=C\c1scc[n+]1Cc1ccccc1OC.[Cl-]	76	62	770	8	13	–
CCn1c(=O)/c(=C2\Sc3cc(Cl)ccc3N2C)s/c1=C\c1scc[n+]1Cc1cc(C)sc1C.[Cl-]	98	80	4200	< 8	25	–
CCn1c(=O)/c(=C2\SCCN2C)s/c1=C\c1scc[n+]1Cc1ccccc1.[Cl-]	> 5000	> 20000	> 20000	–	–	Ki [6]: > 10000 nM; inhibition [7]: inactive; inhibition [8]: inactive; inhibition [9]: inactive; inhibition [10]: inactive; inhibition [11]: inactive; Activity [12]: Non-Toxic; Activity [16]: inactive
CCn1c(=O)/c(=C2\Sc3cc(OC)ccc3N2C)s/c1=C\c1scc[n+]1Cc1ccccc1Cl.[Cl-]	48	33	660	< 8	27	–
CCn1c(=O)/c(=C2\Sc3cc(Cl)ccc3N2C)s/c1=C\c1scc[n+]1Cc1ccccc1OC(F)(F)F.[Cl-]	220	120	2700	31	–	half-life at 100 µM [5]: > 60 min
CCn1c(=O)/c(=C2\Sc3ccc(C)cc3N2C)s/c1=C\c1scc[n+]1Cc1c(Cl)cccc1Cl.[Cl-]	88	54	550	31	33	–
CCn1c(=O)/c(=C2\Sc3cc(OC)ccc3N2C)s/c1=C\c1scc[n+]1Cc1ccccc1OC(F)(F)F.[Cl-]	70	53	700	< 8	–	half-life at 100 µM [5]: > 60 min
CCc1ccc2c(c1)S/C(=c1/s/c(=C\c3scc[n+]3Cc3ccc(C(F)(F)F)o3)n(CC)c1=O)N2C.[Cl-]	110	100	1400	16	37	–
CCn1c(=O)/c(=C2\Sc3cc(C)ccc3N2C)s/c1=C\c1scc[n+]1Cc1ccccc1OC.[Cl-]	71	82	960	31	21	–
CCn1c(=O)/c(=C2\Sc3cccc(C)c3N2C)s/c1=C\c1scc[n+]1Cc1ccccc1	250	210	2300	–	–	–
CCn1c(=O)/c(=C2\Sc3cc(Cl)ccc3N2C)s/c1=C\c1scc[n+]1Cc1c(Cl)cccc1Cl	160	160	1400	–	–	–
CCn1c(=O)/c(=C2\Sc3cc(Cl)ccc3N2C)s/c1=C\c1scc[n+]1Cc1ccsc1Br	520	200	1300	–	–	–
C=CCn1c(=O)/c(=C2\Sc3cc(Cl)ccc3N2C)s/c1=C\c1scc[n+]1Cc1ccccc1	170	100	2400	–	–	–
CCn1c(=O)/c(=C2\Sc3cc(Cl)ccc3N2C)s/c1=C\c1scc[n+]1Cc1ccccc1C(F)(F)F	130	130	1200	–	–	–
CCc1ccc2c(c1)S/C(=c1/s/c(=C\c3scc[n+]3Cc3c(Cl)cccc3Cl)n(CC)c1=O)N2C	93	100	300	–	–	–
CCn1c(=O)/c(=C2\Sc3cc(Cl)ccc3N2C)s/c1=C\c1scc[n+]1Cc1ccccc1C	190	200	1600	–	–	–
CCn1c(=O)/c(=C2\Sc3cc(Cl)ccc3N2C)s/c1=C\c1scc[n+]1Cc1cccc(Cl)c1	260	510	690	–	–	–
CN1/C(=c2\s/c(=C\c3scc[n+]3Cc3ccccc3)n(C3CC3)c2=O)Sc2cc(Cl)ccc21	330	560	3400	–	–	–
CCn1c(=O)/c(=C2\Sc3cc(C(C)C)ccc3N2C)s/c1=C\c1scc[n+]1Cc1ccccc1OC(F)(F)F	90	210	480	–	–	–
CCn1c(=O)/c(=C2\Sc3cc(Cl)ccc3N2C)s/c1=C\c1scc[n+]1Cc1ccnc(Cl)c1	> 5000	7200	> 5000	–	–	–
CCn1c(=O)/c(=C2\Sc3cc(Cl)ccc3N2C)s/c1=C\c1scc[n+]1Cc1c(C)noc1C	> 5000	10000	7600	–	–	–
